Data: article PMC8112392 (Science signaling, 2021)

system: C. jejuni 11168-O; assay: μ-Slide chemotactic cell migration visualisation; assay type: cell-based; details: time-lapse imaging, 10 mM ligand
In short: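 Wild-type, Δtlp10 and complemented C. jejuni 11168-O cells are FITC-labelled. In a μ-Slide, the left reservoir holds bacterial suspension, and the right reservoir and transition zone hold PBS. Once cells near the transition zone, isoleucine or arginine is added to the right reservoir (final 10 mM). In the sequential test, arginine is added at 20 sec after partial migration toward isoleucine. Migration is recorded by time-lapse video at 40× magnification.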

Row | Structure (SMILES) | Tlp10-mediated chemotactic response type
1 | CC[C@H](C)[C@H](N)C(=O)O [isoleucine] | chemoattractant response
2 | N=C(N)NCCC[C@H](N)C(=O)O [arginine] | chemorepellent response

target: Tlp10^LBD H193A (Campylobacter jejuni, UniProt Q0PCA6, H193A); assay: biochemical; assay type: binding, C. jejuni; details: not given

Row | Structure (SMILES) | Kd
3 | O=C(O)CC(O)C(=O)O (stereo not drawn) [malate] | 161 ± 23 µM
4 | OC[C@H]1OC(O)[C@@H](O)[C@@H](O)[C@@H]1O (stereo partly drawn) [mannose] | 32.1 ± 12 µM
5 | c1ncc2nc[nH]c2n1 [purine] | 19 ± 2 µM
6 | CC(=O)N[C@H]1[C@H]([C@H](O)[C@H](O)CO)OC(O)(C(=O)O)C[C@@H]1O (stereo partly drawn) [sialic acid] | 20.4 ± 9 µM
7 | CC[C@H](C)[C@H](N)C(=O)O [isoleucine] | 30.8 ± 7 µM
8 | Cc1ncc(C[n+]2csc(CCO)c2C)c(N)n1 [thiamine] | 50.6 ± 6 µM
9 | N=C(N)NCCC[C@H](N)C(=O)O [arginine] | 29 ± 8 µM

target: Tlp10^LBD Y70A (Campylobacter jejuni, UniProt Q0PCA6, Y70A); assay: biochemical; assay type: binding, C. jejuni; details: not given

Row | Structure (SMILES) | Kd
10 | O=C(O)CC(O)C(=O)O (stereo not drawn) [malate] | 184 ± 14 µM
11 | OC[C@H]1OC(O)[C@@H](O)[C@@H](O)[C@@H]1O (stereo partly drawn) [mannose] | 43.3 ± 3 µM
12 | c1ncc2nc[nH]c2n1 [purine] | 16 ± 1 µM
13 | CC(=O)N[C@H]1[C@H]([C@H](O)[C@H](O)CO)OC(O)(C(=O)O)C[C@@H]1O (stereo partly drawn) [sialic acid] | 24.1 ± 7 µM
14 | CC[C@H](C)[C@H](N)C(=O)O [isoleucine] | 28.1 ± 6 µM
15 | Cc1ncc(C[n+]2csc(CCO)c2C)c(N)n1 [thiamine] | 62 ± 17 µM
16 | N=C(N)NCCC[C@H](N)C(=O)O [arginine] | 19.1 ± 12 µM

target: T1, Tlp10^LBD wild type (Campylobacter jejuni, UniProt Q0PCA6); assay: not given; assay type: binding; details: competition SPR, compounds at 10x KD

Row | Structure (SMILES) | ligand-binding site on Tlp10^LBD
17 | O=C(O)CC(O)C(=O)O (stereo not drawn) [malate] | site B
18 | OC[C@H]1OC(O)[C@@H](O)[C@@H](O)[C@@H]1O (stereo partly drawn) [mannose] | site B
19 | c1ncc2nc[nH]c2n1 [purine] | site A
20 | CC(=O)N[C@H]1[C@H]([C@H](O)[C@H](O)CO)OC(O)(C(=O)O)C[C@@H]1O (stereo partly drawn) [sialic acid] | site B
21 | CC[C@H](C)[C@H](N)C(=O)O [isoleucine] | site A
22 | Cc1ncc(C[n+]2csc(CCO)c2C)c(N)n1 [thiamine] | both site A and site B with a preference for site B
23 | N=C(N)NCCC[C@H](N)C(=O)O [arginine] | site A

target: Tlp10^LBD N115A (Campylobacter jejuni, UniProt Q0PCA6, N115A); assay: biochemical; assay type: binding, C. jejuni; details: not given

Row | Structure (SMILES) | Kd
24 | O=C(O)CC(O)C(=O)O (stereo not drawn) [malate] | 176 ± 10 µM
25 | OC[C@H]1OC(O)[C@@H](O)[C@@H](O)[C@@H]1O (stereo partly drawn) [mannose] | 52.1 ± 10 µM
26 | c1ncc2nc[nH]c2n1 [purine] | 29 ± 8 µM
27 | CC(=O)N[C@H]1[C@H]([C@H](O)[C@H](O)CO)OC(O)(C(=O)O)C[C@@H]1O (stereo partly drawn) [sialic acid] | 34.9 ± 13 µM
28 | CC[C@H](C)[C@H](N)C(=O)O [isoleucine] | 48.1 ± 5 µM
29 | Cc1ncc(C[n+]2csc(CCO)c2C)c(N)n1 [thiamine] | 49.2 ± 10 µM
30 | N=C(N)NCCC[C@H](N)C(=O)O [arginine] | 41.9 ± 12 µM

system: C. jejuni 11168-O; assay: not given; assay type: cell-based; details: nutrient-depleted chemotaxis assay, 2 mM ligand

Row | Structure (SMILES) | Tlp10-mediated chemotactic response type | migration of Δtlp10^LBD strain towards ligand compared to wild-type
31 | O=C(O)CC(O)C(=O)O (stereo not drawn) [malate] | attractants | 
32 | OC[C@H]1OC(O)[C@@H](O)[C@@H](O)[C@@H]1O (stereo partly drawn) [mannose] | attractants | 
33 | c1ncc2nc[nH]c2n1 [purine] |  | not significantly affected
34 | CC[C@H](C)[C@H](N)C(=O)O [isoleucine] | attractants | 
35 | Cc1ncc(C[n+]2csc(CCO)c2C)c(N)n1 [thiamine] | repellent response | increase in migration
36 | N=C(N)NCCC[C@H](N)C(=O)O [arginine] | repellent response | increase in migration

system: Tlp10^LBD; assay: Glycan and small molecule array binding of purified Tlp10 LBD; set-up: species or system C. jejuni; details: binding to Tlp10^LBD on glycan / small molecule array

Row | Structure (SMILES) | array
37 | OC[C@H]1OC(O)[C@@H](O)[C@@H](O)[C@@H]1O (stereo partly drawn) [mannose] | +
38 | c1ncc2nc[nH]c2n1 [purine] | +
39 | CC(=O)N[C@H]1[C@H]([C@H](O)[C@H](O)CO)OC(O)(C(=O)O)C[C@@H]1O (stereo partly drawn) [sialic acid] | +
40 | CC[C@H](C)[C@H](N)C(=O)O [isoleucine] | +
41 | Cc1ncc(C[n+]2csc(CCO)c2C)c(N)n1 [thiamine] | +
42 | N=C(N)NCCC[C@H](N)C(=O)O [arginine] | +

target: Tlp10^LBD N120A (Campylobacter jejuni, UniProt Q0PCA6, N120A); assay: biochemical; assay type: binding, C. jejuni; details: not given

Row | Structure (SMILES) | Kd
43 | O=C(O)CC(O)C(=O)O (stereo not drawn) [malate] | 215 ± 31 µM
44 | OC[C@H]1OC(O)[C@@H](O)[C@@H](O)[C@@H]1O (stereo partly drawn) [mannose] | 46.4 ± 12 µM
45 | c1ncc2nc[nH]c2n1 [purine] | 34 ± 3 µM
46 | CC(=O)N[C@H]1[C@H]([C@H](O)[C@H](O)CO)OC(O)(C(=O)O)C[C@@H]1O (stereo partly drawn) [sialic acid] | 37.1 ± 6 µM
47 | CC[C@H](C)[C@H](N)C(=O)O [isoleucine] | 51.2 ± 1.2 µM
48 | Cc1ncc(C[n+]2csc(CCO)c2C)c(N)n1 [thiamine] | 58.3 ± 9 µM
49 | N=C(N)NCCC[C@H](N)C(=O)O [arginine] | 50.1 ± 8 µM

system: C. jejuni 11168-O; assay: μ-Slide chemotaxis cell enumeration assay; assay type: cell-based; details: 10 mM chemoeffector
In short: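 Wild-type, Δtlp10LBD and complemented strains are harvested from MHA plates into PBS, adjusted to OD600 1 and mixed 1:1 (vol:vol) with 1% LMT. The opposite μ-Slide reservoir holds chemoeffector (final 10 mM) in LMT (final 0.35%). Slides are incubated 3 h at 42°C, microaerobic. Cells in the chemoeffector reservoir are enumerated by viable count. Three biological repeats are run, each in triplicate.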

Row | Structure (SMILES) | Tlp10-mediated chemotactic response type | migration of Δtlp10^LBD cells toward ligand compared with wild-type
50 | OC[C@H]1OC(O)[C@@H](O)[C@@H](O)[C@@H]1O (stereo partly drawn) [mannose] | attractant response | decreased
51 | CC(=O)N[C@H]1[C@H]([C@H](O)[C@H](O)CO)OC(O)(C(=O)O)C[C@@H]1O (stereo partly drawn) [sialic acid] |  | No significant differences

target: T1, Tlp10^LBD wild type; assay: biochemical; assay type: binding; details: KD Tlp10^LBD Wild-type, SPR, Table 2, mean ± s.d., n = 3

Row | Structure (SMILES) | Kd
52 | O=C(O)CC(O)C(=O)O (stereo not drawn) [malate] | 168 ± 19 µM
53 | OC[C@H]1OC(O)[C@@H](O)[C@@H](O)[C@@H]1O (stereo partly drawn) [mannose] | 39.6 ± 9 µM
54 | c1ncc2nc[nH]c2n1 [purine] | 21 ± 6 µM
55 | CC(=O)N[C@H]1[C@H]([C@H](O)[C@H](O)CO)OC(O)(C(=O)O)C[C@@H]1O (stereo partly drawn) [sialic acid] | 29.3 ± 6.9 µM
56 | CC[C@H](C)[C@H](N)C(=O)O [isoleucine] | 37.9 ± 7 µM
57 | Cc1ncc(C[n+]2csc(CCO)c2C)c(N)n1 [thiamine] | 59.4 ± 13 µM
58 | N=C(N)NCCC[C@H](N)C(=O)O [arginine] | 27.9 ± 3 µM

same assay, conditions: KD, SPR, wild-type Tlp10^LBD, mean ± SD, n = 3

Row | Structure (SMILES) | Kd
59 | O=C(O)CC(O)C(=O)O (stereo not drawn) [malate] | 168 ± 19 µM
60 | OC[C@H]1OC(O)[C@@H](O)[C@@H](O)[C@@H]1O (stereo partly drawn) [mannose] | 39.6 ± 9 µM
61 | c1ncc2nc[nH]c2n1 [purine] | 21 ± 6 µM
62 | CC(=O)N[C@H]1[C@H]([C@H](O)[C@H](O)CO)OC(O)(C(=O)O)C[C@@H]1O (stereo partly drawn) [sialic acid] | 29.3 ± 6.9 µM
63 | CC[C@H](C)[C@H](N)C(=O)O [isoleucine] | 37.9 ± 7 µM
64 | Cc1ncc(C[n+]2csc(CCO)c2C)c(N)n1 [thiamine] | 59.4 ± 13 µM
65 | N=C(N)NCCC[C@H](N)C(=O)O [arginine] | 27.9 ± 3 µM

same assay, conditions: binding to Tlp10^LBD by SPR

Row | Structure (SMILES) | SPR
66 | O=C(O)CC(O)C(=O)O (stereo not drawn) [malate] | +
67 | OC[C@H]1OC(O)[C@@H](O)[C@@H](O)[C@@H]1O (stereo partly drawn) [mannose] | +
68 | c1ncc2nc[nH]c2n1 [purine] | +
69 | CC(=O)N[C@H]1[C@H]([C@H](O)[C@H](O)CO)OC(O)(C(=O)O)C[C@@H]1O (stereo partly drawn) [sialic acid] | +
70 | CC[C@H](C)[C@H](N)C(=O)O [isoleucine] | +
71 | Cc1ncc(C[n+]2csc(CCO)c2C)c(N)n1 [thiamine] | +
72 | N=C(N)NCCC[C@H](N)C(=O)O [arginine] | +
